Shown are actives, neighbours in structure and some others; about 4.6% of the full set was active somewhere.
ALR inh: inhibitors of human sulfhydryl oxidase ALR; P55789; inhibition, % (test concentration not listed); 290,000 compounds, 3.8% hits; purified ALR, DTT oxidation, H2O2 HRP-luminol luminescence;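 active = mean replicate inhibition above about 79%, with every replicate also reaching it, limit read from the data; inconclusive = only one of the two criteria met; inactive = mean below limit and not every replicate reaching it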
Target sequence (P55789 whole entry, looked up): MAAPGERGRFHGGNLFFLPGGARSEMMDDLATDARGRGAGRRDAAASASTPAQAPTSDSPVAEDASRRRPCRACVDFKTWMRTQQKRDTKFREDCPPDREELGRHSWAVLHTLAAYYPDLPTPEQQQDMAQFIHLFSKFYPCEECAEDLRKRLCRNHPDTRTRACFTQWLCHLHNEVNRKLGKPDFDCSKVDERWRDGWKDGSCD
Rtt109 Vps75: blocks Candida albicans Rtt109/Vps75 acetyltransferase activity. Q5AAJ8. AID 540336. purified Rtt109/Vps75, ThioGlo CoA-SH fluorescence, 4 h. inhibition, % at 34.9 µM. 330,000 compounds, 0.16% hits;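 active = inhibition of at least 50% in every replicate; inconclusive = best replicate reaches 50% inhibition but some replicates fall short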
M18AAP inhibitor: PfM18AAP enzyme inhibition | recombinant PfM18AAP, H-Glu-NHMec fluorogenic cleavage | inhibition, % at 7.35 µM | 290,000 compounds, 1.2% hits | AID 1822;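 active = inhibition above the campaign mean inhibition over all tested compounds plus 3 SD, cut at about 28% in these data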;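 also: 0% = plate median of test compound wells and 100% = 2 mM ZnCl2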
HDAC3 inhib: inhibitors of human histone deacetylase 3 | recombinant HDAC3, fluorogenic peptide/trypsin coupled, fluorescence | inhibition, % at 8.3 µM | O15379 | 320,000 compounds, 0.15% hits; in the data active = inhibition above about 26%, passing the limit was not always enough; inconclusive = no clear call, values can overlap the other calls
Target sequence (O15379 whole entry, looked up): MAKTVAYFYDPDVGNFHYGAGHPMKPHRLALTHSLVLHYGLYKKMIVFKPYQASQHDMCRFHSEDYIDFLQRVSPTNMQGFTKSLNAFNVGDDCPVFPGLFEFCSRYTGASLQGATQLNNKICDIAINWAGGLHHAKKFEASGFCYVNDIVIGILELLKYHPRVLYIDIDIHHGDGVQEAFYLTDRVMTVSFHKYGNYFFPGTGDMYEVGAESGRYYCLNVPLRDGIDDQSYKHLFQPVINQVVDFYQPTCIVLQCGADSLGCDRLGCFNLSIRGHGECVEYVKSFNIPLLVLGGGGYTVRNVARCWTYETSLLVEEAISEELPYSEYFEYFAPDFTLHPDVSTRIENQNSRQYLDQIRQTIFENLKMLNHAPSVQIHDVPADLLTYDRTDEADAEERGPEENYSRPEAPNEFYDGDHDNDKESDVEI
FAS-TE inh: blocks the thioesterase domain of human fatty acid synthase; recombinant FAS-TE, OMFH fluorogenic substrate, fluorescence endpoint; inhibition, % at 15 µM; 360,000 compounds, 0.67% hits; AID 602261;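 active = compounds whose normalised, plate-corrected inhibition of enzyme fluorescence in the single-dose primary screen is 50% or more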;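 also: 0% = DMSO with enzyme and 100% = substrate without enzyme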
UCH37 DUB inh: blocks the human deubiquitinase UCH37. purified proteasome/UCH37, Ub-AMC cleavage fluorescence. 330,000 compounds, 0.33% hits. AID 588478. Q9Y5K5. inhibition, % (concentration not given with the values);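 active = mean inhibition over replicate wells above about 20%, limit read from the data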;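 also: 0% = compound-free wells with enzyme and 100% = wells lacking proteasome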
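Material: Human UCH37 enzyme supplied as purified proteasome complex | Schedule: 30 min compound-proteasome preincubation then 25 min substrate reaction, room temperature | Detection: AMC fluorescence from Ub-AMC cleavage, excitation 355 nm, emission 460 nm | Benchmarks: Wells without proteasome as full block, compound-free enzyme plus substrate as uninhibited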
Starred values were filed as active, the others as inactive; u = inconclusive; x = no result shown.

SMILES	ALR inh	Rtt109 Vps75	M18AAP inhibitor	HDAC3 inhib	FAS-TE inh	UCH37 DUB inh
CCCC(=O)Nc1sc(C(=O)Nc2cccc(N)c2)c(C)c1C(=O)OC	98.3*	1.6	4.3	-2.4	-0.9	-0.2
O=C(CSc1nnc(-c2cnccn2)n1Cc1ccco1)c1ccccc1	87.2*	8.4	-0.1	6.2	-4.3	1.5
COC1=C/C(=C/c2c(N)n3nc(-c4ccc(C)cc4)sc3nc2=O)C=CC1=O	x	9.9	5.0	x	-5.3	7.0
Cc1ccc(NC2CCCN(C(=O)c3ccccc3N3CCOCC3)C2)cc1C (stereo unspecified)	99.2*	6.2	10.5	u	-1.3	3.4
COc1cc(/C=C/CN2CCN(Cc3ccc(C)o3)C(CCO)C2)ccc1O (stereo unspecified)	97.6*	11.8	-5.0	-0.2	-5.2	0.5
C=CCn1c(OCc2ccccc2)n[nH]c1=S	96.0*	-2.0	16.5	5.5	0.3	0.8
Cn1c(-c2ccc(N)cc2)nc2ccccc21	36.6	-1.7	-6.7	-35.1	-1.8	-7.3
CCN1CCN(C(=S)c2ccc(O)cc2)CC1	x	8.0	47.1*	7.0	-2.0	-0.8
Cc1ccc(OCC(=O)NN=Cc2ccc(-c3cccc(C(=O)O)c3)o2)c(C)c1	x	x	x	x	x	-26.6
O=C1CSC(c2ccc3c(c2)OCO3)N1c1ccc(Oc2ccccc2)cc1 (stereo unspecified)	x	7.6	-1.6	3.4	7.2	3.3
CCN1/C(=C2/SC(=S)NC2=O)Sc2ccccc21	91.2*	-1.8	23.3	-1.1	-8.9	4.3
CCOC(=O)C1C(=O)CC(C)(O)C(C(=O)OCC)C1c1ccc(OC)cc1 (stereo unspecified)	-5.5	-9.9	3.9	1.2	-5.2	5.5
CC(C)c1ccccc1NC(=O)CCc1nc2ccccc2s1	-9.1	0.2	30.1*	-4.6	-8.1	1.8
Nn1c(Cc2cccc3ccccc23)nnc1SCc1ccccc1	-4.1	3.0	6.0	1.8	0.4	3.5
COc1nc(Oc2ccc(C=NO)cc2)nc(N(C)C)n1	x	x	x	x	x	0.5
Cc1ccc(NC2CCCN(C(=O)C3CCCCC3)C2)cc1C (stereo unspecified)	98.9*	14.3	13.8	1.1	-1.8	0.6
O=C(CSc1ncnc2ccccc12)NCC(=O)c1ccccc1	96.9*	-15.1	-0.6	4.4	0.4	1.2
CC(=O)Nc1ccc(OCc2cccc([N+](=O)[O-])c2)cc1	-1.6	58.0*	-3.6	2.7	1.4	2.2
CCN(CC)c1ccc(C(=C2C=CC(=[N+](CC)CC)C=C2)c2ccccc2)cc1	x	10.4	x	x	82.5*	x
Cc1nnc(SCC(=O)c2ccc(S(=O)(=O)N3CCOCC3)cc2)n1-c1ccccc1	93.7*	-7.9	2.0	-8.5	-4.9	2.4
CCOC(=O)c1ccc(N/C=C\C(=O)c2cccc(OC)c2)cc1	-1.7	x	0.5	-2.9	10.6	-17.7
CCOc1ccc(C2NC(=O)c3sc(=S)n(-c4ccccc4)c3N2)cc1 (stereo unspecified)	80.9*	5.3	6.3	2.8	-6.1	0.9
O=C(NNC(=S)Nc1ccc(Cl)cc1)c1cccs1	96.8*	6.3	7.6	-2.2	-5.5	3.4
COc1cccc(-c2nnc(SC(C(=O)c3c[nH]c4ccccc34)c3ccccc3)n2C)c1 (stereo unspecified)	0.4	-6.4	-4.1	0.8	11.9	29.4*
CC(C)OCCCNC(=O)c1c(N)n(N=Cc2cccs2)c2nc3ccccc3nc12	x	x	x	x	x	-285.9
SMILES	ALR inh	Rtt109 Vps75	M18AAP inhibitor	HDAC3 inhib	FAS-TE inh	UCH37 DUB inh
N#CCSc1nnc(COc2cccc3ccccc23)n1-c1ccccc1	-8.0	x	-9.7	2.3	12.2	8.3
COc1cc2c(cc1OC)-c1cc(Nc3ccc(F)cc3)nc(=O)n1CC2	-3.1	-5.1	3.5	-1.5	1.6	-115.6
O=C(O)CCNc1ccc(NCCC(=O)O)c2c1C(=O)c1ccccc1C2=O	99.2*	16.6	12.7	2.1	-6.3	x
CN(CC(=O)Nc1ccc(F)cc1)C(=O)COc1ccccc1Cc1ccccc1	-3.7	50.8*	x	-1.8	18.8	1.5
CC(=NNC(=O)c1cccc(S(=O)(=O)N2CCCC2)c1)c1cccs1	x	x	x	x	x	3.2
CN(CC(=O)Nc1cccc(F)c1)C(=O)CCc1nc2sc3c(c2c(=O)[nH]1)CCCC3	91.2*	3.3	x	-3.3	-2.5	-0.1
Cc1nnsc1C(=O)NN=Cc1ccc(OC(F)(F)F)cc1	x	x	x	x	x	-2.5
COc1ccc(COC(=O)NN=C(C)CC(=O)NCc2ccc(Cl)cc2)cc1	x	x	x	x	x	1.3
Cc1nnc(SCC(=O)Nc2nc(-c3ccc(F)cc3)cs2)[nH]c1=O	98.9*	5.8	3.1	-0.4	-0.4	x
CCn1nc([N+](=O)[O-])c(C(C#N)c2nc3cc(C(F)(F)F)ccc3s2)c(Cl)c1=O (stereo unspecified)	98.1*	2.1	-14.3	5.0	-33.0	10.6
O=C(NCCC1=CCCCC1)C1CCN(S(=O)(=O)c2ccccc2)CC1	-18.1	2.6	-1.2	-6.2	-0.4	0.5
CNC(=O)N(O)C1N(/N=C/c2ccc(N(C)C)cc2)C(=S)SC1(C)C (stereo unspecified)	98.5*	-3.9	13.5	0.3	2.0	x
COc1cc(C(=O)O)ccc1OC(C)=O	0.3	9.7	-3.7	-6.5	-11.2	-0.5
COc1cccc(C(=O)NCCC2=CCCCC2)c1	0.6	4.7	6.9	1.0	-2.0	24.6*
COC(=O)c1cc(Br)c(=O)n(CCc2ccc(F)cc2)c1	-6.6	6.7	6.3	-3.3	-6.8	3.4
COc1cc(N=c2ssnc2Cl)c(OC)cc1Cl	-11.2	6.8	29.2*	0.6	-12.1	6.8
CSc1nc(-c2ccco2)nn1C(=O)c1ccc(C)cc1	97.2*	-6.1	-3.2	u	19.3	1.8
CC(C)(C)c1cc(C=NNC(=O)Cc2nc3ccccc3[nH]2)cc(C(C)(C)C)c1O	x	x	x	x	x	-2.9
COc1ccc(NC2CCCN(C(=O)Cn3ccc(C)n3)C2)cc1OC (stereo unspecified)	99.0*	31.3	17.6	x	-9.2	3.4
CCCNC(=O)C(Cc1ccccc1)NC(=O)Cc1ccccc1 (stereo unspecified)	2.0	-1.9	x	1.0	-9.5	4.5
O=C(Nc1ncccc1O)c1ccc(OCC2CCCO2)cc1 (stereo unspecified)	-13.3	-12.9	12.7	68.5*	-6.2	2.7
Cc1nc(Nc2ccccc2)sc1C(=O)Nc1ccccc1	-3.0	-3.0	-1.5	6.5	12.0	-0.5
O=C(NN=Cc1cccc2ccccc12)c1cccc(F)c1	x	x	x	x	x	-0.2
CCOc1cc(C=NNc2nc(-c3ccc(C)cc3)c(NC(C)=O)s2)ccc1O	x	x	x	x	x	-27.6
CCCCc1nc2ccccc2c(=O)n1NC(=O)c1c(O)c2c(n(CC(C)C)c1=O)CCCC2	x	9.1	-7.5	x	27.1	-4.8

Screening data: PubChem BioAssay, several laboratories
